From PubChem BioAssay
GASC-1 inh = inhibitors of GASC-1 histone demethylase, primary screen, biochemical, fluorescence, DELFIA europium. Lysine-specific demethylase 4C (Homo sapiens), Q9H3R0. GST-JMJD2C(1-420) H3K9me3 demethylation. inhibition, % at 2.35 µM. 330,000 tested, 0.069% active. AID 2099, 2009;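 active = more than half of a compound's replicate wells show inhibition beyond 50%, single wells judged on their own value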;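 note: signal counts dimethyl H3K9 product captured on neutravidin plate; 0% = median of DMSO wells and 100% = 0.3 times that DMSO median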
Rtt109 HAT inh = inhibitors of C. albicans Rtt109/Vps75 HAT, primary screen, biochemical, ThioGlo CoA-SH fluorescence, plate reader. Histone acetyltransferase RTT109 (Candida albicans (strain SC5314 / ATCC MYA-2876)), …. purified Rtt109/Vps75, 4 h. inhibition, % at 34.9 µM. 330,000 tested, 0.16% active;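 active = inhibition of at least 50% in every replicate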
Target sequence (Q5AAJ8 whole entry, looked up): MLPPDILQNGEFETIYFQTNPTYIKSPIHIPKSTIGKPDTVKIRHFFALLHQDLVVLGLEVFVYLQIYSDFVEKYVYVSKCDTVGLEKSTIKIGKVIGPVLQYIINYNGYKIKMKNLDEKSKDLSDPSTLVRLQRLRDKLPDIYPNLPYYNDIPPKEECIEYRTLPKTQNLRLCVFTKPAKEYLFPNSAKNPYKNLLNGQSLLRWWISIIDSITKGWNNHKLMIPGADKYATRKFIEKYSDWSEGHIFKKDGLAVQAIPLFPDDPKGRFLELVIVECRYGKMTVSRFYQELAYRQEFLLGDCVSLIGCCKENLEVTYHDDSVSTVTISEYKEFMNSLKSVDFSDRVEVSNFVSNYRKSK
NR3A LBD binder = binders of NR3A ligand-binding domain, primary screen, biophysical, differential scanning fluorimetry, uHTS; Glutamate receptor ionotropic, NMDA 3A (GRIN3A) ligand-binding domain; NR3A LBD differential scanning fluorimetry, Tm shift; 0% = protein alone, 100% = glycine-bound protein; Tm shift relative to glycine control, % at 25 µM; 340,000 tested, 2.5% active; AID 1259313, 2017;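 active = melting temperature shift of at least 10% of the positive control shift, at one fixed dose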
T cell HTS = modulators of CD8 T cell-vesicle binding, primary screen, mouse 2C CD8+ T cells, flow cytometry. 2C CD8+ T cell-vesicle binding; hits give low values. response (vesicle binding), % at 7 µM. 330,000 tested, 0.068% active. AID 2052, 2009;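 active = response, share of CD8 T cells binding vesicles, and their 90th percentile fluorescence all below set limits, cut at about 80% in these data, passing the limit was not always enough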;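 note: values below 100% mean blocked vesicle binding to the CD8+ T cells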
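Also added: QL9-peptide-loaded Drosophila micro-vesicles bearing Ld, ICAM-1 and B7-1; Test system: purified 2C TCR transgenic mouse naive CD8+ T cells; Measured by: cytometric PE anti-B7-1 and Alexa647 anti-CD8 signals after 1% paraformaldehyde fixation; Timing: binding step 1.5 h, 37 °C, antibody labelling 20 min, ice.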
An asterisk follows results filed as active. Only some compounds are listed: those with a hit (about 2.8% of all), similar ones and a draw of the others.

Results for CN(c1ccc(OCC(=O)N2CCN(c3ccc(F)cc3)CC2)cc1)S(=O)(=O)c1cccs1 ?
GASC-1 inh: -4.2; Rtt109 HAT inh: 2.5; NR3A LBD binder: 0.1; T cell HTS: 430.6

What do the screens show for `CC(C)n1c(Oc2ccc(F)cc2)nc2c1c(=O)n(C)c(=O)n2C`?
GASC-1 inh: 10.9; Rtt109 HAT inh: 0.4; NR3A LBD binder: -1.9; T cell HTS: 338.8

Results for O=C(N/N=C/c1c[nH]c2ccc(Br)cc12)c1ccc2c(c1)OCO2 ?
GASC-1 inh: 6.2; Rtt109 HAT inh: 32.2; NR3A LBD binder: 31.1*; T cell HTS: 313.5

How did O=C(COc1ccccc1C(=O)O)Nc1nc2ccc([N+](=O)[O-])cc2s1 do in these assays?
GASC-1 inh: 4.1; Rtt109 HAT inh: -1.2; NR3A LBD binder: 14.0*; T cell HTS: 172.9

Results for COc1ccc(NS(=O)(=O)c2ccc(N3CCCC3)c(NC(=S)Nc3ccc(SC(F)F)cc3)c2)cc1 ?
GASC-1 inh: -4.6; Rtt109 HAT inh: 3.0; NR3A LBD binder: 11.8*; T cell HTS: 258.0

How did CC(C)[C@H](NS(=O)(=O)c1ccccc1)C(=O)OCc1cc([N+](=O)[O-])cc2c1OCOC2 do in these assays?
Rtt109 HAT inh: 2.7; NR3A LBD binder: 0.4

How did COc1ccc(/C=N/NC(=O)c2ccc(O)cc2O)cc1CSc1ccccn1 do in these assays?
GASC-1 inh: -3.7; Rtt109 HAT inh: -1.7; NR3A LBD binder: 20.5*; T cell HTS: 257.5

What do the screens show for `COc1cccc(C2c3c(oc4ccc(Cl)cc4c3=O)C(=O)N2c2cc(C)on2)c1OC` (stereo unspecified)?
GASC-1 inh: -2.8; Rtt109 HAT inh: 3.4; NR3A LBD binder: 10.8*; T cell HTS: 626.5

What do the screens show for `Nc1nc2ccc(S(=O)(=O)N3CCCCC3)cc2s1`?
GASC-1 inh: -0.8; Rtt109 HAT inh: 151.9*; NR3A LBD binder: 1.3; T cell HTS: 434.1

What do the screens show for `CN(CC(=O)Nc1ccccc1Cl)C(=O)CN1C(=O)NC(c2ccccc2)(c2ccccc2)C1=O`?
GASC-1 inh: 2.0; Rtt109 HAT inh: 12.0; NR3A LBD binder: 1.8; T cell HTS: 188.7

What do the screens show for `COc1ccccc1CCNC(=O)CN1C(=O)c2ccccc2S1(=O)=O`?
GASC-1 inh: 1.5; Rtt109 HAT inh: -4.3; NR3A LBD binder: 2.6; T cell HTS: 274.1

Results for COc1ccc(C(=O)Nc2cccc([N+](=O)[O-])c2)cc1Br ?
GASC-1 inh: -4.9; Rtt109 HAT inh: -7.1; NR3A LBD binder: 21.7*; T cell HTS: 210.7

What do the screens show for `COCCOc1cc(N2C(=O)CSCC2=O)c(Cl)cc1Cl`?
GASC-1 inh: 0.2; Rtt109 HAT inh: 11.8; NR3A LBD binder: 11.6*; T cell HTS: 427.9

How did Cc1ccc(-n2ncc3c(N4CCCC(C)C4)ncnc32)c(C)c1 (stereo unspecified) do in these assays?
GASC-1 inh: 6.9; Rtt109 HAT inh: 1.5; NR3A LBD binder: -0.5; T cell HTS: 43.3*

What do the screens show for `CCOc1ccc(-n2nc3ccc(NC(=O)c4ccc5c(c4)OCCO5)cc3n2)cc1`?
GASC-1 inh: 3.1; NR3A LBD binder: 19.0*; T cell HTS: 208.6

How did COc1ccc(NS(=O)(=O)c2cccc(NC(=O)CCC(=O)c3cccs3)c2)cc1 do in these assays?
GASC-1 inh: -8.2; Rtt109 HAT inh: 15.9; NR3A LBD binder: -3.0; T cell HTS: 152.3

Results for COc1ccccc1NC(=O)c1c(Nc2ccccc2F)sc(C(=O)Nc2cccc(Cl)c2)c1N ?
GASC-1 inh: 5.8; Rtt109 HAT inh: -5.2; NR3A LBD binder: 28.6*; T cell HTS: 405.9

What do the screens show for `COc1ccc(NC(=O)CSc2nncc3ccccc23)cc1`?
GASC-1 inh: -18.4; Rtt109 HAT inh: -10.1; NR3A LBD binder: 0.2; T cell HTS: 520.0

What do the screens show for `CC(NC(=O)OCc1ccccc1)C(=O)NCC1CCCO1` (stereo unspecified)?
GASC-1 inh: 7.5; Rtt109 HAT inh: -11.3; NR3A LBD binder: -0.5; T cell HTS: 632.4

Results for Cc1cc(NC(=O)COC(=O)[C@H](Cc2ccccc2)NC(=O)c2ccco2)no1 ?
Rtt109 HAT inh: -5.3; NR3A LBD binder: -2.6

What do the screens show for `Cc1ccc(S(=O)(=O)Nc2ccc(-c3csc(-c4ccccc4)n3)cc2)cc1`?
GASC-1 inh: -8.7; Rtt109 HAT inh: 2.4; NR3A LBD binder: 24.4*; T cell HTS: 399.8

What do the screens show for `Cc1ccc(NC(=O)CSc2ccccc2NC(=O)c2ccccc2Cl)cc1Cl`?
GASC-1 inh: -1.9; Rtt109 HAT inh: 0.3; NR3A LBD binder: 11.0*; T cell HTS: 268.9

How did O=c1cc(-c2ccc(O)c(-c3c(O)cc(O)c4c(=O)cc(-c5ccc(O)cc5)oc34)c2)oc2cc(O)cc(O)c12 do in these assays?
GASC-1 inh: -8.8; Rtt109 HAT inh: 4.0; NR3A LBD binder: 18.1*; T cell HTS: 471.3

What do the screens show for `COc1ccc(CCNC(=S)NCCc2ccc(OC)c(OC)c2)cc1OC`?
GASC-1 inh: -21.0; Rtt109 HAT inh: 2.3; NR3A LBD binder: 27.1*; T cell HTS: 66.0*

What do the screens show for `CCOc1ccc(NC(=O)c2ccccc2NC(=O)CNC2CCCC(C)C2C)cc1` (stereo unspecified)?
GASC-1 inh: 8.3; Rtt109 HAT inh: -4.3; NR3A LBD binder: 13.4*; T cell HTS: 258.2

How did Cc1cccc(C2=NN(c3ccc(Br)cc3)[C@@H](C(=O)N3CCOC3=O)[C@@H]2c2ccc(Cl)cc2)c1 do in these assays?
Rtt109 HAT inh: 5.2; NR3A LBD binder: 16.7*

Results for Cc1ccc(CN2CC(C(=O)Nc3ccc(S(=O)(=O)N4CCCCC4)cc3)CC2=O)cc1 (stereo unspecified) ?
GASC-1 inh: 3.7; NR3A LBD binder: -12.4; T cell HTS: 181.1

How did CCOC(=O)CCCCCC(=O)Nc1ccc2c(c1)C(=O)N([C@H](C)CO)C[C@@H](C)[C@H](CN(C)S(=O)(=O)c1cn(C)cn1)O2 do in these assays?
GASC-1 inh: 5.1; Rtt109 HAT inh: -3.2; NR3A LBD binder: 0.6; T cell HTS: 485.1

What do the screens show for `CC(=O)Nc1ccc(Nc2nc(-c3ccccc3)nc3ccccc23)cc1`?
GASC-1 inh: -1.9; Rtt109 HAT inh: -9.2; NR3A LBD binder: 11.6*; T cell HTS: 151.3

How did O=C(/C=C/c1ccc(Br)o1)NC(c1ccccc1)c1ccccc1 do in these assays?
GASC-1 inh: 25.6; Rtt109 HAT inh: 2.3; NR3A LBD binder: 19.6*; T cell HTS: 336.3

Results for C=CCNC(=O)c1ccc(-c2nc(-c3ccc(Cl)cc3Cl)cs2)cc1 ?
GASC-1 inh: -15.1; Rtt109 HAT inh: -6.2; NR3A LBD binder: -4.9; T cell HTS: 592.6

What do the screens show for `Clc1ccc(/C=C/c2nc3ccccc3[nH]2)cc1`?
GASC-1 inh: -6.2; Rtt109 HAT inh: -6.8; NR3A LBD binder: 12.9*; T cell HTS: 299.3

Results for Nc1nnnn1/N=C/c1ccccc1OCc1ccccc1 ?
GASC-1 inh: 15.1; Rtt109 HAT inh: -10.8; NR3A LBD binder: -1.1; T cell HTS: 500.7
